Active and inactive are the calls of the source. The rule behind the calls is not given here.
What was measured:
Nucleic Acid = test: Induction of calf thymus DNA cleavage at 10 to 25 nM after 12 h by PAGE analysis; format: nucleic-acid assay; settings: in the assay text read “208-bp PCR fragment DNA” for “calf thymus DNA”
Procedure, shortened: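 5′-Texas Red-labeled 208 bp PCR fragments alkylated in 5.0 mM sodium phosphate (pH 7.0) with 10% DMF, room temperature, 12 h. Quenched with calf thymus DNA and heated 95 °C for 5 min under neutral conditions. Recovered DNA in formamide loading dye, heated 95 °C 20 min, then run on 6% denaturing polyacrylamide gel with 6.0 M urea at 1.5 kV, 40 °C.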

A549 [1] = test: Downregulation of FHIT gene expression in human A549 cells at 21 nM after 12 hrs by microarray analysis relative to control; format: functional
Procedure, shortened: (§1)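 A549 cells, 4 × 10^5 per 60 mm dish, were exposed to conjugate for 12 h in medium with 0.1% DMSO; vehicle control was 0.1% DMSO. Whole human genome (~25 000 genes) expression was profiled by microarray and expression compared with the control.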

A549 [2] = test: Downregulation of SLC25A21 gene expression in human A549 cells at 21 nM after 12 hrs by microarray analysis relative to control; format: functional
Procedure, shortened: (§2)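 A549 cells (RPMI-1640, 10% heat-inactivated FBS, penicillin/streptomycin, 37 °C, 5% CO2) seeded at 4 × 10^5 per 60 mm dish. Exposed 12 h to conjugate at 21, 26, 34 or 100 nM in medium with 0.1% DMSO, against 0.1% DMSO control. Whole-genome (~25 000 genes) expression profiled by microarray.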

A549 [3] = test: Upregulation of HES2 gene expression in human A549 cells at 21 nM after 12 hrs by microarray analysis relative to control; format: functional
Procedure, shortened: (§3)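 4 ×10^5 A549 cells seeded per 60 mm dish and treated 12 h with conjugate (21, 26, 34 or 100 nM) in medium; control medium contained 0.1% DMSO, with conjugates added as 0.1% DMSO solutions. Whole human genome (~25 000 genes) expression profiled by microarray against the DMSO control. A549 culture: RPMI-1640 with 10% heat-inactivated FBS, penicillin/streptomycin, 37 °C, 5% CO2.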

A549 [4] = test: Cytotoxicity against human A549 cells assessed as cell growth inhibition after 48 hrs by microplate reader analysis; format: functional, cell-based; settings: A549, 48 h
Procedure, shortened: (§4)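 Medium was RPMI-1640 for EBC-1, A549 and DU145, and DMEM for PC-3, SK-N-SH and K562. Both media had 10% heat-inactivated FBS plus penicillin/streptomycin; cells were kept at 37 °C, 5% CO2. Cells were seeded at 5000/well and given compound from DMSO stock (final 0.1% DMSO) for 48 h. Viability was read by WST-8 colorimetry, absorbance at 450 and 600 nm, and IC50 determined.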

K562 = test: Cytotoxicity against human K562 cells assessed as cell growth inhibition after 48 hrs by microplate reader analysis; format: functional, cell-based; settings: K562, 48 h; procedure, shortened: as §4
A549 [5] = test: Downregulation of RABGAP1L gene expression in human A549 cells at 21 nM after 12 hrs by microarray analysis relative to control; format: functional; procedure, shortened: as §2
A549 [6] = test: Upregulation of Q6NTF7 gene expression in human A549 cells at 21 nM after 12 hrs by microarray analysis relative to control; format: functional; procedure, shortened: as §3
A549 [7] = test: Downregulation of SMYD3 gene expression in human A549 cells at 21 nM after 12 hrs by microarray analysis relative to control; format: functional; procedure, shortened: as §2
A549 [8] = test: Upregulation of BTG2 gene expression in human A549 cells at 21 nM after 12 hrs by microarray analysis relative to control; format: functional; procedure, shortened: as §3
[9] = Cytotoxicity against human EBC1 cells assessed as cell growth inhibition after 48 hrs by microplate reader analysis; format: functional, cell-based; settings: EBC-1, 48 h; procedure, shortened: as §4
A549 [10] = test: Downregulation of PTPRK gene expression in human A549 cells at 21 nM after 12 hrs by microarray analysis relative to control; format: functional; procedure, shortened: as §2
A549 [11] = test: Downregulation of ACTG gene expression in human A549 cells at 21 nM after 12 hrs by microarray analysis relative to control; format: functional; procedure, shortened: as §1
PC-3 = test: Cytotoxicity against human PC3 cells assessed as cell growth inhibition after 48 hrs by microplate reader analysis; format: functional, cell-based; settings: PC-3, 48 h; procedure, shortened: as §4
SK-N-SH = test: Cytotoxicity against human SK-N-SH cells assessed as cell growth inhibition after 48 hrs by microplate reader analysis; format: functional, cell-based; procedure, shortened: as §4
A549 [12] = test: Upregulation of BBC3 gene expression in human A549 cells at 21 nM after 12 hrs by microarray analysis relative to control; format: functional; procedure, shortened: as §2
A549 [13] = test: Upregulation of MDM2 gene expression in human A549 cells at 21 nM after 12 hrs by microarray analysis relative to control; format: functional; procedure, shortened: as §3
A549 [14] = test: Downregulation of Q8NCR4 gene expression in human A549 cells at 21 nM after 12 hrs by microarray analysis relative to control; format: functional; procedure, shortened: as §2
A549 [15] = test: Downregulation of Q8N570_HUMAN gene expression in human A549 cells at 21 nM after 12 hrs by microarray analysis relative to control; format: functional; procedure, shortened: as §2
A549 [16] = test: Upregulation of CDKN1A gene expression in human A549 cells at 21 nM after 12 hrs by microarray analysis relative to control; format: functional; procedure, shortened: as §3
A549 [17] = test: Upregulation of FDXR gene expression in human A549 cells at 21 nM after 12 hrs by microarray analysis relative to control; format: functional; procedure, shortened: as §3
A549 [18] = test: Downregulation of SLC4A4 gene expression in human A549 cells at 21 nM after 12 hrs by microarray analysis relative to control; format: functional; procedure, shortened: as §2
A549 [19] = test: Downregulation of MBD3L1 gene expression in human A549 cells at 21 nM after 12 hrs by microarray analysis relative to control; format: functional; procedure, shortened: as §1
A549 [20] = test: Downregulation of Q5VY43 gene expression in human A549 cells at 21 nM after 12 hrs by microarray analysis relative to control; format: functional; procedure, shortened: as §2
A549 [21] = test: Downregulation of NP_060463.1 gene expression in human A549 cells at 21 nM after 12 hrs by microarray analysis relative to control; format: functional; procedure, shortened: as §1
A549 [22] = test: Downregulation of HECW2 gene expression in human A549 cells at 21 nM after 12 hrs by microarray analysis relative to control; format: functional; procedure, shortened: as §1
A549 [23] = test: Downregulation of SUPT3H gene expression in human A549 cells at 21 nM after 12 hrs by microarray analysis relative to control; format: functional; procedure, shortened: as §2
A549 [24] = test: Downregulation of NBEA gene expression in human A549 cells at 21 nM after 12 hrs by microarray analysis relative to control; format: functional; procedure, shortened: as §1
A549 [25] = test: Downregulation of NP_115632.1 gene expression in human A549 cells at 21 nM after 12 hrs by microarray analysis relative to control; format: functional; procedure, shortened: as §1
A549 [26] = test: Downregulation of CPNE4 gene expression in human A549 cells at 21 nM after 12 hrs by microarray analysis relative to control; format: functional; procedure, shortened: as §1
A549 [27] = test: Upregulation of CST8 gene expression in human A549 cells at 21 nM after 12 hrs by microarray analysis relative to control; format: functional; procedure, shortened: as §3
A549 [28] = test: Upregulation of BTNL3 gene expression in human A549 cells at 21 nM after 12 hrs by microarray analysis relative to control; format: functional; procedure, shortened: as §3
A549 [29] = test: Downregulation of FMN2 gene expression in human A549 cells at 21 nM after 12 hrs by microarray analysis relative to control; format: functional; procedure, shortened: as §1
A549 [30] = test: Upregulation of HCK gene expression in human A549 cells at 21 nM after 12 hrs by microarray analysis relative to control; format: functional; procedure, shortened: as §3
A549 [31] = test: Downregulation of RS29_HUMAN gene expression in human A549 cells at 21 nM after 12 hrs by microarray analysis relative to control; format: functional; procedure, shortened: as §2
A549 [32] = test: Downregulation of GABRA3 gene expression in human A549 cells at 21 nM after 12 hrs by microarray analysis relative to control; format: functional; procedure, shortened: as §1
DU-145 = test: Cytotoxicity against human DU145 cells assessed as cell growth inhibition after 48 hrs by microplate reader analysis; format: functional, cell-based; settings: DU-145, 48 h; procedure, shortened: as §4

- Activity (Nucleic Acid): Active
Structure (SMILES): CC(=O)Nc1cc(C(=O)Nc2cn(C)c(C(=O)NCCC(=O)Nc3cn(C)c(C(=O)Nc4cc(C(=O)NCCCC(=O)Nc5cc(C(=O)Nc6cc(C(=O)Nc7cc(C(=O)Nc8ccc9[nH]c(C(=O)N%10CC(CCl)c%11c%10cc(O)c%10ccccc%11%10)cc9c8)n(C)c7)n(C)c6)n(C)c5)n(C)c4)n3)n2)n(C)c1 (racemic)
- fold change (FC) (A549 [1]): 0.253
- fold change (FC) (A549 [2]): 0.354
- fold change (FC) (A549 [3]): 10.6
- IC50 (A549 [4]): 21.4 nM
- IC50 (K562): 7.76 nM
- fold change (FC) (A549 [5]): 0.132
- fold change (FC) (A549 [6]): 7
- fold change (FC) (A549 [7]): 0.345
- fold change (FC) (A549 [8]): 6.7
- IC50 [9]: 33.9 nM
- fold change (FC) (A549 [10]): 0.334
- fold change (FC) (A549 [11]): 0.345
- IC50 (PC-3): 6.03 nM
- IC50 (SK-N-SH): 15.1 nM
- fold change (FC) (A549 [12]): 5.7
- fold change (FC) (A549 [13]): 5.4
- fold change (FC) (A549 [14]): 0.348
- fold change (FC) (A549 [15]): 0.228
- fold change (FC) (A549 [16]): 5.2
- fold change (FC) (A549 [17]): 2
- fold change (FC) (A549 [18]): 0.278
- fold change (FC) (A549 [19]): 0.294
- fold change (FC) (A549 [20]): 0.354
- fold change (FC) (A549 [21]): 0.303
- fold change (FC) (A549 [22]): 0.346
- fold change (FC) (A549 [23]): 0.268
- fold change (FC) (A549 [24]): 0.274
- fold change (FC) (A549 [25]): 0.154
- fold change (FC) (A549 [26]): 0.314
- fold change (FC) (A549 [27]): 5.3
- fold change (FC) (A549 [28]): 2
- fold change (FC) (A549 [29]): 0.344
- fold change (FC) (A549 [30]): 4.3
- fold change (FC) (A549 [31]): 0.234
- fold change (FC) (A549 [32]): 0.343
- IC50 (DU-145): 3.31 nM
